This is an account of results in ChEMBL document CHEMBL1649115, “Enhanced susceptibility to antifungal oligopeptides in yeast strains overexpressing ABC multidrug efflux pumps” (Antimicrob Agents Chemother, 2008).

In brackets after ≈: the same amount, converted by molar mass.

For data set [1], the system named is Saccharomyces cerevisiae. The data set is described as follows: Drug uptake in Saccharomyces cerevisiae ADCDR2 expressing Candida albicans CDR2 efflux pump at 200 uM pretreated for 10 mins measured after 60 mins by fluorescamine staining. Format: ADME, organism-based. The note with it: in vivo, 1 h.
Data set [2] has as its system Saccharomyces cerevisiae. The data set can be described thus: Drug uptake in Saccharomyces cerevisiae ADCDR1 expressing Candida albicans CDR1 efflux pump at 200 uM pretreated for 10 mins measured after 60 mins by fluorescamine staining. The settings on record: in vivo, 1 h. The format is ADME, organism-based.
Data set [3] deals with Saccharomyces cerevisiae. The data set can be described thus: Antifungal activity against Saccharomyces cerevisiae ADCDR2 expressing Candida albicans CDR2 efflux pump in YNBG medium containing 1 mg/ml […] after 24 hrs by microdilution method. Format: functional. The settings on record: ADCDR2, 24 h.
Data set [4] concerns Saccharomyces cerevisiae. The data set is described as follows: Antifungal activity against Saccharomyces cerevisiae AD12345678 in YNBG medium containing 1 mg/ml […] after 24 hrs by microdilution method. The format is functional. The settings on record: AD12345678, 24 h. Background: In broth dilution the organism is exposed to a series of concentrations in liquid medium.

Data set [5] concerns Candida albicans. The data set can be described thus: Antifungal activity against fluconazole sensitive Candida albicans isolate Gu4 in RPMI-1640 buffered medium after 24 hrs by microdilution method. The format is functional. The settings on record: Candida albicans, isolate Gu4, 24 h; read-out: MIC. An outline of the steps: (§1)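 C. albicans cells were grown in 2% glucose, 1% yeast extract, 1% Bacto peptone medium before testing. […] CARE-2 fingerprinting confirmed that each pair is a single strain.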

Data set [6] relates to Candida albicans. The data set is described as follows: Antifungal activity against fluconazole resistant Candida albicans isolate Gu5 overexpressing CDR1 and CDR2 in RPMI-1640 buffered medium after 24 hrs by microdilution method. Format: functional. The settings on record: isolate Gu5, 24 h. An outline of the steps: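 C. albicans cells were grown in 2% glucose, 1% yeast extract, 1% Bacto peptone medium before testing. CARE-2 fingerprinting confirmed that each pair is a single strain.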

Data set [7] has as its system Candida albicans. The data set is described as follows: Antifungal activity against wild type Candida albicans 10261 in RPMI-1640 buffered medium after 24 hrs by microdilution method. Format: functional. The settings on record: Candida albicans, 10261, 24 h; read-out: MIC. The procedure, abridged: as §1
The test system of data set [8] is Saccharomyces cerevisiae. The data set is described as follows: Antifungal activity against Saccharomyces cerevisiae ADCDR1 expressing Candida albicans CDR1 efflux pump in YNPG medium containing 1 mg/ml […] after 24 hrs by microdilution method. Format: functional. The note with it: ADCDR1, 24 h.
For data set [9], the system named is Candida albicans. The data set can be described thus: Antifungal activity against fluconazole resistant Candida albicans isolate B4 overexpressing MDR1 in RPMI-1640 buffered medium after 24 hrs by microdilution method. The format is functional. The note with it: Candida albicans, isolate B4, 24 h; read-out: MIC. An outline of the steps:
as §1

For data set [10], the system named is Candida albicans. The data set can be described thus: Antifungal activity against fluconazole sensitive Candida albicans isolate B3 in RPMI-1640 buffered medium after 24 hrs by microdilution method. The format is functional. The settings on record: Candida albicans, isolate B3, 24 h; read-out: MIC. An outline of the steps:
as §1

Data set [11] has as its system Saccharomyces cerevisiae. The data set is described as follows: Antifungal activity against Saccharomyces cerevisiae ADMDR1 expressing Candida albicans MDR1 efflux pump in YNPG medium containing 1 mg/ml […] after 24 hrs by microdilution method. The note with it: ADMDR1, 24 h. The format is functional.
For data set [12], the system named is Saccharomyces cerevisiae. The data set is described as follows: Drug uptake in Saccharomyces cerevisiae AD12345678 at 200 uM pretreated for 10 mins measured after 60 mins by fluorescamine staining. Format: ADME, organism-based. The settings on record: in vivo, 1 h.
The subject of data set [13] is Saccharomyces cerevisiae. The data set is described as follows: Antifungal activity against Saccharomyces cerevisiae ADCDR1 expressing Candida albicans CDR1 efflux pump in YNBG medium containing 1 mg/ml […] after 24 hrs by microdilution method. Format: functional. The note with it: ADCDR1, 24 h.
Data set [14] deals with Saccharomyces cerevisiae. The data set can be described thus: Drug uptake in Saccharomyces cerevisiae ADMDR1 expressing Candida albicans MDR1 efflux pump at 200 uM pretreated for 10 mins measured after 60 mins by fluorescamine staining. The format is ADME, organism-based. The settings on record: in vivo, 1 h.
Data set [15] relates to Saccharomyces cerevisiae. The data set can be described thus: Antifungal activity against wild type Saccharomyces cerevisiae ATCC 9763 in YNPG medium containing 1 mg/ml […] after 24 hrs by microdilution method. The format is functional. The settings on record: ATCC 9763, 24 h.
In data set [16] the test system is Saccharomyces cerevisiae. The data set can be described thus: Drug extrusion in Saccharomyces cerevisiae ADCDR2 expressing Candida albicans CDR2 efflux pump reenergized with glucose at pH 6.0 assessed as fluorescamine-compound conjugate level after 30 mins. The note with it: in vivo, pH 6, 0.5 h. Format: ADME, organism-based. An outline of the steps:
(§2)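 Cells de-energized with 2-deoxy-D-glucose were loaded (200 µM, 60 min, pH 4.0), washed, and resuspended at OD660 1.0 in 50 mM phosphate pH 6.0 at 30°C. After 5-min preincubation, 10 mM glucose was added. Supernatants were sampled every 5 min and assayed with fluorescamine. Unloaded, identically treated cells gave the background control.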

For data set [17], the system named is Saccharomyces cerevisiae. The data set is described as follows: Antifungal activity against Saccharomyces cerevisiae AD12345678 in YNPG medium containing 1 mg/ml […] after 24 hrs by microdilution method. The format is functional. The note with it: AD12345678, 24 h.
Data set [18] has as its system Saccharomyces cerevisiae. The data set can be described thus: Drug extrusion in Saccharomyces cerevisiae ADCDR1 expressing Candida albicans CDR1 efflux pump reenergized with glucose at pH 6.0 assessed as fluorescamine-compound conjugate level after 30 mins. The settings on record: in vivo, pH 6, 0.5 h. Format: ADME, organism-based. The procedure, abridged:
as §2

Data set [19] concerns Saccharomyces cerevisiae. The data set is described as follows: Antifungal activity against Saccharomyces cerevisiae ADMDR1 expressing Candida albicans MDR1 efflux pump in YNBG medium containing 1 mg/ml […] after 24 hrs by microdilution method. The format is functional. The settings on record: ADMDR1, 24 h.
The test system of data set [20] is Saccharomyces cerevisiae. The data set is described as follows: Antifungal activity against Saccharomyces cerevisiae ADCDR2 expressing Candida albicans CDR2 efflux pump in YNPG medium containing 1 mg/ml […] after 24 hrs by microdilution method. Format: functional. The note with it: ADCDR2, 24 h.
In data set [21] the test system is Saccharomyces cerevisiae. The data set can be described thus: Antifungal activity against wild type Saccharomyces cerevisiae ATCC 9763 in YNBG medium containing 1 mg/ml […] after 24 hrs by microdilution method. Format: functional. The settings on record: ATCC 9763, 24 h.

As for `N[C@H]1CCC[C@H]1C(=O)O`, the Drug uptake was determined as 1.85 nmol/min/mg with Saccharomyces cerevisiae [1], 2.11 nmol/min/mg in the data set with Saccharomyces cerevisiae [2], 1.63 nmol/min/mg in the data set with Saccharomyces cerevisiae [12] and 1.67 nmol/min/mg in the data set with Saccharomyces cerevisiae [14]. For the same compound, the MIC against Saccharomyces cerevisiae [3] stood at 16 µg/mL (≈ 124 µM); in the data set on Saccharomyces cerevisiae [4] it was 8 µg/mL (≈ 61.9 µM); in the data set with Candida albicans [5], 1 µg/mL (≈ 7.74 µM); with Candida albicans [6], 4 µg/mL (≈ 31 µM); with Candida albicans [7], 1 µg/mL (≈ 7.74 µM); in the data set on Saccharomyces cerevisiae [8], 256 µg/mL (≈ 1980 µM). Further, the minimal inhibitory concentration (MIC) with Candida albicans [9] stood at 8 µg/mL (≈ 61.9 µM); in the data set on Candida albicans [10] it was 2 µg/mL (≈ 15.5 µM); against Saccharomyces cerevisiae [11], 256 µg/mL (≈ 1980 µM); in the data set with Saccharomyces cerevisiae [13], 16 µg/mL (≈ 124 µM); in the data set on Saccharomyces cerevisiae [15] it was 64 µg/mL (≈ 496 µM); against Saccharomyces cerevisiae [17], 128 µg/mL (≈ 991 µM). Moreover, the minimal inhibitory concentration (MIC) came to 16 µg/mL (≈ 124 µM) in the data set on Saccharomyces cerevisiae [19], 256 µg/mL (≈ 1980 µM) in the data set on Saccharomyces cerevisiae [20] and 4 µg/mL (≈ 31 µM) against Saccharomyces cerevisiae [21]. Further, the Activity in the data set with Saccharomyces cerevisiae [16] and with Saccharomyces cerevisiae [18] was 5 µM in each case.

For orientation: MIC means the lowest concentration that inhibits growth of the organism.
